Data on six molecules can be found in ChEMBL document CHEMBL1158759, “Cytotoxic bisindole alkaloids from a marine sponge Spongosorites sp” (J Nat Prod, 2005).

Molecules are shown by their SMILES. ≈ marks a conversion by molar mass, not a printed value. Some results are limits rather than exact numbers.

One assay deals with A549. The assay is described as follows: Cytotoxicity against human A549 cells after 48 hrs by SRB assay. The conditions noted are these: A549, 48 h, read-out: ED50 (the source's name). The assay is classed as functional. The essentials: (§1)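 Cells in exponential growth were seeded at (1-2) × 10^4 per well and grown 24 h. Cells were fixed with cold TCA and stained with 0.4% SRB in 1% acetic acid. Dye was solubilized in 10 mM unbuffered Tris base and A520 read.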
For orientation: Sulforhodamine B stains cellular protein and so reports cell mass.

The next assay relates to Klebsiella oxytoca. The assay is described as follows: Antibacterial activity against Klebsiella oxytoca 1082. The assay is classed as functional. The essentials: (§2)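 Agar dilution on Mueller Hinton agar holding 17 serial dilutions of sample (final 25 to 0.002 µg/mL), with meropenem and imipenem as standards. Strains were pre-grown 18 h at 37 °C in Fleisch extract broth, with 10% horse serum for some strains.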

The subject of the next assay is Enterococcus faecium. The assay is described as follows: Antibacterial activity against Streptococcus faecium MD 8b. The assay is classed as functional. The gist of the method:
as §2

Assay [1] relates to Staphylococcus aureus. Briefly: Antibacterial activity against Staphylococcus aureus 285. The format is functional. The gist of the method: as §2
A further assay relates to SK-MEL-2. The assay is described as follows: Cytotoxicity against human SK-MEL-2 cells after 48 hrs by SRB assay. The format is functional. The conditions noted are these: SK-MEL-2, 48 h, read-out: ED50 (the source's name). The gist of the method: as §1
The test system of assay [2] is Staphylococcus aureus. The assay is described as follows: Antibacterial activity against Staphylococcus aureus 503. The assay is classed as functional. The gist of the method:
as §2

Assay [3] has as its system Staphylococcus aureus. Briefly: Antibacterial activity against Staphylococcus aureus SG511. The format is functional. The essentials:
as §2

Another assay deals with SK-OV-3. Briefly: Cytotoxicity against human SKOV3 cells after 48 hrs by SRB assay. The format is functional. The conditions noted are these: SK-OV-3, 48 h, read-out: ED50 (the source's name). The gist of the method:
as §1

A further assay deals with HCT-15. The assay is described as follows: Cytotoxicity against human HCT15 cells after 48 hrs by SRB assay. The assay is classed as functional. The conditions noted are these: HCT-15, 48 h, read-out: ED50 (the source's name). The essentials:
as §1

In assay [4] the test system is Streptococcus pyogenes. Briefly: Antibacterial activity against Streptococcus pyogenes 77A. The format is functional. The gist of the method:
as §2

Assay [5] has as its system Streptococcus pyogenes. Briefly: Antibacterial activity against Streptococcus pyogenes 308A. The assay is classed as functional. The gist of the method:
as §2

A further assay relates to Escherichia coli. The assay is described as follows: Antibacterial activity against Escherichia coli DC2. The format is functional. The essentials: as §2
For another assay, the system named is XF498. The assay is described as follows: Cytotoxicity against human XF498 cells after 48 hrs by SRB assay. The format is functional. The conditions noted are these: XF498, 48 h, read-out: ED50 (the source's name). The essentials:
as §1

The next assay concerns Pseudomonas aeruginosa. Briefly: Antibacterial activity against Pseudomonas aeruginosa 1771M. The format is functional. The gist of the method:
as §2

The subject of the next assay is P388. Briefly: Cytotoxicity against mouse P388 cells. The format is functional, cell-based.

In the case of `O=C1NC[C@@H](c2c[nH]c3cc(Br)ccc23)N[C@H]1c1c[nH]c2cc(Br)ccc12` (relative stereo) [CIS-3,4-DIHYDROHAMACANTHIN B], the EC50 is 3.41 µg/mL (≈ 6.99 µM) in the assay on A549; 3.85 µg/mL (≈ 7.89 µM) in the assay on SK-MEL-2; 3.62 µg/mL (≈ 7.42 µM) in the assay with SK-OV-3; 2.83 µg/mL (≈ 5.8 µM) in the assay on HCT-15; 3.22 µg/mL (≈ 6.6 µM) with XF498. Also, the minimal inhibitory concentration (MIC) (commonly the least concentration at which growth counts as inhibited) in the assay with Klebsiella oxytoca is 25 µg/mL (≈ 51.2 µM); with Enterococcus faecium, greater than 25 µg/mL; against Staphylococcus aureus [1] it was 25 µg/mL (≈ 51.2 µM); against Staphylococcus aureus [2] it was 25 µg/mL (≈ 51.2 µM); in the assay on Staphylococcus aureus [3] it was 12.5 µg/mL (≈ 25.6 µM); against Streptococcus pyogenes [4] it was 25 µg/mL (≈ 51.2 µM). The MIC against Streptococcus pyogenes [5] stood at 12.5 µg/mL (≈ 25.6 µM); with Escherichia coli, 25 µg/mL (≈ 51.2 µM); against Pseudomonas aeruginosa, 25 µg/mL (≈ 51.2 µM).
Consider `O=C(c1nc(-c2c[nH]c3cc(Br)ccc23)c[nH]1)c1c[nH]c2cc(O)ccc12` [BROMOTOPSENTIN], for which the EC50 was greater than 30 µg/mL in the assay on A549; 7.02 µg/mL (≈ 16.7 µM) with SK-MEL-2; 28.1 µg/mL (≈ 66.8 µM) in the assay with SK-OV-3; greater than 30 µg/mL with HCT-15; 15 µg/mL (≈ 35.6 µM) in the assay with XF498. In addition, the IC50 (usually the midpoint of a concentration-inhibition curve) in the assay on P388 came to 7 µg/mL (≈ 16.6 µM).
In the case of `COc1cccc2c1C(=O)c1c(O)c3c(c(O)c1C2=O)C[C@@](O)(C(=O)CO)C[C@@H]3O[C@H]1C[C@H](N)[C@H](O)[C@H](C)O1` [DOXORUBICIN], the EC50 in the assay with A549 turned out to be 0.01 µg/mL (≈ 0.0184 µM); in the assay on SK-MEL-2 it was 0.01 µg/mL (≈ 0.0184 µM); in the assay with SK-OV-3, 0.03 µg/mL (≈ 0.0552 µM); in the assay with HCT-15, 0.05 µg/mL (≈ 0.092 µM); with XF498, 0.01 µg/mL (≈ 0.0184 µM).
On to `C[C@@H](O)[C@H]1C(=O)N2C(C(=O)O)=C(SCCNC=N)C[C@H]12` [IMIPENEM ANHYDROUS], for which the MIC in the assay with Klebsiella oxytoca was 0.195 µg/mL (≈ 0.651 µM); in the assay with Enterococcus faecium, 0.781 µg/mL (≈ 2.61 µM); in the assay with Staphylococcus aureus [1], 0.013 µg/mL (≈ 0.0434 µM); in the assay on Staphylococcus aureus [2], 0.007 µg/mL (≈ 0.0234 µM); with Staphylococcus aureus [3], 0.013 µg/mL (≈ 0.0434 µM); in the assay with Streptococcus pyogenes [4], 0.004 µg/mL (≈ 0.0134 µM). The minimal inhibitory concentration (MIC) against Streptococcus pyogenes [5] came to 0.004 µg/mL (≈ 0.0134 µM); against Escherichia coli, 0.195 µg/mL (≈ 0.651 µM); against Pseudomonas aeruginosa it was 0.098 µg/mL (≈ 0.327 µM).
Consider `C[C@@H](O)[C@H]1C(=O)N2C(C(=O)O)=C(S[C@@H]3CN[C@H](C(=O)N(C)C)C3)[C@H](C)[C@H]12` [MEROPENEM], for which the MIC turned out to be 0.049 µg/mL (≈ 0.128 µM) against Klebsiella oxytoca; 6.25 µg/mL (≈ 16.3 µM) against Enterococcus faecium; 0.195 µg/mL (≈ 0.509 µM) in the assay on Staphylococcus aureus [1]; 0.049 µg/mL (≈ 0.128 µM) with Staphylococcus aureus [2]; 0.098 µg/mL (≈ 0.256 µM) with Staphylococcus aureus [3]; 0.007 µg/mL (≈ 0.0183 µM) with Streptococcus pyogenes [4]. Further, the MIC with Streptococcus pyogenes [5] was determined as 0.007 µg/mL (≈ 0.0183 µM); against Escherichia coli, 0.025 µg/mL (≈ 0.0652 µM); in the assay on Pseudomonas aeruginosa it was 0.098 µg/mL (≈ 0.256 µM).
Regarding `O=C(c1nc(-c2c[nH]c3ccccc23)c[nH]1)c1c[nH]c2cc(O)ccc12` [TOPSENTIN], the EC50 with A549 is greater than 30 µg/mL; in the assay with SK-MEL-2, greater than 30 µg/mL; in the assay with SK-OV-3 it was greater than 30 µg/mL; with HCT-15, 13.3 µg/mL (≈ 38.9 µM); in the assay on XF498 it was greater than 30 µg/mL. For the same molecule, the IC50 in the assay with P388 is 2 µg/mL (≈ 5.84 µM).
